# Gli-Sufu block = blocks Gli-Sufu signaling in a luciferase reporter. Sufu-KO-LIGHT fibroblasts, Gli luciferase reporter luminescence. inhibition, % at 5 µM. 340,000 tested, 0.74% active. AID 588413;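 active = inhibition above about 55%, limit read from the data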;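 note: 0% = DMSO-treated cells and 100% = wells with medium but no cells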
# 697 NFkB inh = lowers PMA/ionomycin-induced NF-kB signal in 697 B cells. 697 B-cell NF-kB luciferase reporter, 16 h. inhibition, % at 4 µM. 330,000 tested, 0.33% active. AID 435022; in the data active = inhibition above about 35%
# Jurkat NFkB inh = inhibitors of the PMA/ionomycin-induced NF-kB reporter in Jurkat cells. PMA/ionomycin-induced NF-kB luciferase reporter, luminescence. inhibition, % at 4 µM. 330,000 tested, 0.53% active. AID 435003; in the data active = inhibition above about 50%
# TAG inh = reduces triacylglycerol accumulation in H9c2 cells | Nile Red lipid (TAG) fluorescence; cells loaded with 200 µM oleic acid | inhibition, % at 12.5 µM | 230,000 tested, 0.66% active | AID 651582;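 active = pattern-corrected inhibition of lipid staining of at least 50% with the nuclear-stain viability signal not falling by more than 50%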;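 note: 0% = DMSO wells and 100% = triacsin C control wells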
# iPSC survival up = hiPSC single-cell survival enhancement; 360,000 tested, 0.044% active; ATPlite luminescence; 100% = ROCK inhibitor wells, 0% = DMSO; survival enhancement, % at 20 µM; in the data active = survival enhancement above about 18%;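 note: cells exposed to compounds for 16 hours before the ATP read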
# Hep lipid drop = modulators of hepatic lipid droplet formation; AML12 mouse hepatocytes, oleate lipid droplets, BODIPY imaging; inhibition, % at 6.5 µM; 240,000 tested, 0.4% active;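 active = lipid droplet intensity inhibited by at least 50%, with more than 500 cells counted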
#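 Test system: AML12 mouse liver cells; schedule: overnight exposure; technique: high-content imaging of BODIPY-stained droplets and DAPI nuclei; read-out: % inhibition of corrected integrated BODIPY droplet signal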
# Jurkat NFkB conf = inhibitors of the PMA/ionomycin-induced NF-kB reporter in Jurkat cells, retest; AID 435020; inhibition, % at 4 µM; Jurkat NF-kB luciferase, 16 h; shares compounds with Jurkat NFkB inh; 2,700 tested, 27% active;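 active = inhibition reaching about 45% at 4 µM in either replicate, limit read from the data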;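 note: plate controls were PMA/ionomycin stimulated DMSO wells for no effect and unstimulated DMSO wells for full effect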
# The depositor's hits bear a star; ? = inconclusive; . = not tested or not shown. Most compounds without a hit are left out; they make up all but 1.8% or so of the library.
SMILES,Gli-Sufu block,697 NFkB inh,Jurkat NFkB inh,TAG inh,iPSC survival up,Hep lipid drop,Jurkat NFkB conf
CCOc1cc(CNCCCN2CCOCC2)cc(Br)c1OCC(=O)Nc1cccc(C(F)(F)F)c1,-1.2,17.5,60.4*,.,-2.6,.,8.4
O=C(CN1CCC(n2nnc3cc(F)ccc32)CC1)NC1CC1,-3.5,27.0,1.4,7.6,9.9,.,.
CSc1nccc(-c2nn(-c3ccc(C)cc3)ccc2=O)n1,2.2,-3.8,57.6*,30.3,-0.2,16.9,48.8*
Cc1cccc(N=Nc2ccc(O)c3ncccc23)c1,-2.0,-78.6,89.6*,82.4*,-1.4,-23.9,39.7
O=C(/C=C/c1ccc(OCCCF)cc1)NCc1ccc(Cl)cc1,-30.5,0.6,-13.1,13.7,-1.3,.,.
Cc1nc(C)n(CCNS(=O)(=O)c2ccc(C)c(C)c2)n1,26.3,14.6,5.9,.,-0.1,-2.6,.
O=c1c2ccccc2nc2n1CCc1c-2[nH]c2ccccc12,-133.6,-175.6,-193.5,5.8,-2.5,.,-85.1
COC(=O)C1C(=O)c2c([nH]c(C(=O)OC3CCCCC3)c2C)CC1C (stereo unspecified),-23.9,-168.8,-163.2,.,-1.2,2.5,-93.3
CCc1cc2c(=O)nc3n(c2s1)Cc1ccccc1/C3=C(/O)c1cccc([N+](=O)[O-])c1,2.5,-107.6,69.2*,.,6.6,7.7,51.3*
COc1ccccc1NC(=O)c1cnc(Nc2ccccc2OC)c2ccccc12,0.5,-55.6,59.4*,.,1.7,?,41.0
COc1ccc(NC(=O)CN(C)S(=O)(=O)c2ccc(Br)s2)cc1,1.5,5.1,-13.8,.,-0.3,1.4,.
CCCCCNc1ncnc2c(C)[nH]nc12,.,.,.,.,-0.6,.,.
CCN(C(=O)CN(C1=NC2CS(=O)(=O)CC2S1)c1ccc(OC)cc1)c1cccc(C)c1 (stereo unspecified),.,.,.,-1.4,-1.4,.,.
Fc1ccc(-c2cn(-c3ccccc3)c3[n+]2CCS3)cc1,20.8,-29.9,4.0,-17.0,-0.2,6.2,.
C(=C\c1nc(-c2ccncc2)no1)/c1ccccc1,-79.0,-110.4,-114.9,1.8,-0.1,16.6,.
COC(=O)Nc1ccc(S(=O)(=O)N2CCCCC2C(=O)NCc2ccco2)cc1 (stereo unspecified),8.1,-4.4,-2.7,3.2,-0.5,23.2,.
COCCn1c(SCC(=O)N2CCC(C)CC2)nc2c([nH]c3ccccc32)c1=O,10.8,-21.1,14.2,.,-0.4,42.6,.
C=CCSc1nc2sc(C)c(C)c2c(=O)n1N,-12.1,13.3,5.2,.,2.8,3.1,.
C[C@]12CCC(O)CC1CCC1C2CC[C@]2(C)C(c3cc(C(F)(F)F)n[nH]3)CCC12 (stereo partly specified),46.6,-74.1,-15.2,.,-0.1,-0.9,.
Cc1ccc(/C=C/c2ccc(N(C)C)cc2)[n+](C)c1,84.7*,26.2,68.5*,.,-0.3,-53.0,41.0
O=C(COC(=O)c1cccc(OC(F)F)c1)NCC1CCCO1 (stereo unspecified),3.2,10.3,2.8,1.3,0.5,.,.
Cc1nc2ccc(N)cc2c(=O)n1Cc1ccc(Cl)cc1,-28.3,-22.1,-26.6,-105.5,4.2,12.0,.
CCOc1ccc(C(=O)N/N=C/c2cc([N+](=O)[O-])cs2)cc1,-24.6,1.0,10.9,8.9,-1.3,-9.8,.
CN(Cc1ccccc1)S(=O)(=O)c1ccc(NC(=S)NC(=O)C2CCCC2)cc1,-5.1,-47.7,62.5*,.,-2.2,.,15.7
O=C(CSc1cccc2cccnc12)N/N=C/c1ccc(O)cc1,2.0,2.0,2.6,-8.4,-0.3,-3.1,.
SMILES,Gli-Sufu block,697 NFkB inh,Jurkat NFkB inh,TAG inh,iPSC survival up,Hep lipid drop,Jurkat NFkB conf
Cn1c(SCC(=O)NC2CCCCC2)nnc1C(F)(F)F,.,.,.,1.9,3.0,.,.
COc1cccc(NC(=O)COC(=O)C2CCCCC2)c1,-16.7,7.1,-195.3,-1.8,0.7,.,15.9
COC(=O)c1ccc(C(=O)OC)c(NC(=O)CN2CCN(c3ccccc3)CC2)c1,14.1,3.1,-1.7,.,2.0,-8.5,.
CC1C/C(=C/c2ccccn2)C(=O)/C(=C/c2ccccn2)C1 (stereo unspecified),34.2,-75.7,91.1*,78.4,3.9,?,28.5
O=C(/C=C/Nc1cccc(O)c1)c1ccccc1,-5.5,-72.4,-108.6,.,-4.4,.,.
CCn1cc(C(=O)NCCN(C)C)c(=O)c2cc(F)c(N3CCN(C)CC3)cc21,3.2,.,.,.,-0.1,.,.
Cc1ccc(/C=C/S(=O)(=O)Nc2ccc(C)cc2)cc1,2.9,11.1,8.9,5.5,-1.5,0.7,.
Cc1cccc2c(=O)n3c(cc12)-c1[nH]c2ccccc2c1CC3,-14.6,.,.,28.4,-2.8,.,.
COc1ccc2cc(C3=CCCCC3)ncc2c1,-93.2,-220.5,-198.2,-7.6,-2.7,.,-115.2
C/C(=N\NC(=O)c1c(Br)c(C)nn1C)c1cccc(NC(=O)C2CCC2)c1,-3.5,11.2,-4.6,-0.2,-3.1,.,.
Cc1ccc(/C=N/NC(=O)C2COc3ccccc3O2)s1 (stereo unspecified),0.9,8.3,59.5*,23.7,-0.4,.,48.2*
Cc1ccccc1S(=O)(=O)NC(=O)C1(C)CCN1C(=O)C1(c2ccc(Cl)cc2)CCC1 (stereo unspecified),.,.,.,0.1,0.0,.,.
CCn1cc(C(=O)NC2CCCc3c2cnn3-c2cccc(C)c2C)cn1 (stereo unspecified),.,-25.8,73.8*,-9.3,-0.1,-20.7,66.2*
COc1ccc(C[C@H]2CN3C(=NC[C@@H]3C(C)C)N2CCNC(=O)c2ccc(C)c(Br)c2)cc1,29.7,-6.2,25.7,.,-4.8,1.8,.
Cc1cc(NC(=O)c2cccnc2)ccc1Br,-24.4,-41.2,-51.5,.,1.1,-5.1,.
COc1ccc(NC(=O)c2[nH]c(C)c(C(C)=O)c2C)cc1,.,-25.6,-52.5,9.9,-0.5,8.4,.
COc1ccc(NS(=O)(=O)c2cc(NC(=O)c3sccc3C)ccc2N2CCOCC2)cc1,-4.1,-11.0,50.5*,19.8,-0.1,0.4,2.1
COc1ccc(C(=O)Nc2ccccc2C(=O)N/N=C/c2ccccn2)cc1OC,45.0,-66.6,55.6*,40.5,-0.6,0.0,-21.0
COC(=O)C1=C(C)N(C)C(=O)NC1c1ccccc1 (stereo unspecified),-1.9,8.4,3.0,-18.7,9.6,3.4,.
CCOC(=O)c1sc2nc(-c3cccnc3)ccc2c1N,-120.6,-147.4,-182.4,14.0,-0.8,14.8,-69.1
CCOc1ccccc1C1CC(=O)Nc2cc(C)c(C)cc21 (stereo unspecified),-0.8,-53.1,52.1*,11.1,-0.5,-8.0,38.5
CC1CCN(C(=O)COC(=O)c2ccc3c(c2)C(=O)N(Cc2ccco2)C3=O)CC1,-6.2,13.2,9.5,4.8,-0.1,.,.
COc1cc(C2C(C#N)=C(N)Oc3cc(N(C)C)ccc32)cc2c1OCO2 (stereo unspecified),45.5,-107.2,67.3*,.,-2.2,.,48.1*

# Assay outcomes (PubChem BioAssay)
